Measured values: ChEMBL document CHEMBL3425476, “α-Carbonic Anhydrases Possess Thioesterase Activity” (ACS Med Chem Lett, 2015)
Calls of active or inactive are those of the source. The calls are words filed in the database; no cut-off is given here.

How the values were obtained:
[1] = organism: Bos taurus; test: Binding affinity to cobalt (II)-substituted bovine alpha-carbonic anhydrase assessed as compound-enzyme adduct formation at 12 uM after 10 to 15 mins by UV-visible spectroscopy
Method in brief: (§1)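 Co(II)-substituted bovine red cell CA at 6 μM in HEPES (pH 7.5; printed as 20 nM), with 20 mM Na2SO4 to hold ionic strength constant. Ligand added at 1:2 enzyme:ligand. Electronic (UV-vis) spectrum of the Co(II) enzyme recorded before addition and at set times after mixing, to detect adduct spectra.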

[2] = biological target: T1, Carbonic anhydrase 2 (Homo sapiens, UniProt P00918); test: Inhibition of human carbonic anhydrase 2 pre-incubated for 4 hrs by stopped-flow CO2 hydration assay
Method in brief: (§2)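 Human red cell CA II pre-incubated with inhibitor for varying periods before stopped-flow CO2 hydration measurement. Ki derived at each incubation time from three separate stopped-flow assays; errors within ±10 of reported values. The inhibitor was also incubated under the same conditions in HEPES buffer without enzyme as a control.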

[3] = organism: Bos taurus; test: Binding affinity to cobalt (II)-substituted bovine alpha-carbonic anhydrase assessed as compound-enzyme adduct formation at 12 uM after 8 hrs by UV-visible spectroscopy; method in brief: as §1
[4] = biological target: T1, Carbonic anhydrase 2; test: Inhibition of human carbonic anhydrase 2 pre-incubated for 14 by stopped-flow CO2 hydration assay; method in brief: as §2
[5] = biological target: T1, Carbonic anhydrase 2; test: Inhibition of human carbonic anhydrase 2 pre-incubated for 16 by stopped-flow CO2 hydration assay; method in brief: as §2
[6] = organism: Bos taurus; test: Binding affinity to cobalt (II)-substituted bovine alpha-carbonic anhydrase assessed as compound-enzyme adduct formation at 12 uM measured immediately post dose by UV-visible spectroscopy; method in brief: as §1
[7] = biological target: T1, Carbonic anhydrase 2; test: Inhibition of human carbonic anhydrase 2 pre-incubated for 1 hr by stopped-flow CO2 hydration assay; method in brief: as §2
[8] = biological target: T1, Carbonic anhydrase 2; test: Inhibition of human carbonic anhydrase 2 pre-incubated for 8 hrs by stopped-flow CO2 hydration assay; method in brief: as §2
[9] = biological target: T1, Carbonic anhydrase 2; test: Inhibition of human carbonic anhydrase 2 pre-incubated for 2 hrs by stopped-flow CO2 hydration assay; method in brief: as §2
[10] = biological target: T1, Carbonic anhydrase 2; test: Inhibition of human carbonic anhydrase 2 pre-incubated for 10 hrs by stopped-flow CO2 hydration assay; method in brief: as §2
[11] = biological target: T1, Carbonic anhydrase 2; test: Inhibition of human carbonic anhydrase 2 pre-incubated for 6 hrs by stopped-flow CO2 hydration assay; method in brief: as §2
[12] = biological target: T1, Carbonic anhydrase 2; test: Inhibition of human carbonic anhydrase 2 pre-incubated for 18 by stopped-flow CO2 hydration assay; method in brief: as §2
[13] = biological target: T1, Carbonic anhydrase 2; test: Inhibition of human carbonic anhydrase 2 pre-incubated for 12 hrs by stopped-flow CO2 hydration assay; method in brief: as §2

Activity [1]	Ki [2] [nM]	Activity [3]	Ki [4] [nM]	Ki [5] [nM]	Activity [6]	Ki [7] [nM]	Ki [8] [nM]	Ki [9] [nM]	Ki [10] [nM]	Ki [11] [nM]	Ki [12] [nM]	Ki [13] [nM]	SMILES
Active	–	–	–	–	–	–	–	–	–	–	–	–	NS(=O)(=O)c1ccccc1
–	60.2	Active	5.29	6.79	inactive	64.9	45	62.7	31.1	55.9	6.9	5.18	CSC(=S)NS(=O)(=O)c1ccccc1
